Test results taken from paper PMC5731780 (Structure (London, England : 1993), 2017).
Where “and” joins values, the source holds several entries; their conditions need not be identical. Identical values can stand only once.

What was measured:
Ub [1] = molecular target: T1, Ub (Homo sapiens, UniProt P0CG48); experiment: NMR titration of 15N-labeled Ub; format: binding
Ub [2] = molecular target: T1, Ub; experiment: ubiB fluorescence anisotropy titration with Ub; format: binding; conditions: read-out: Kd, Ub (fluorescence anisotropy)
Outline: (§1)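 Fluorescence anisotropy was measured at 21°C in PBS pH 7.4. ubiB was held at 1 μM for Ub2 titrations and 10 μM for Ub, while Ub or Ub2 was varied. Readings were taken in T-configuration, excitation 386 nm, emission 485 nm. Anisotropy change was fitted to a single-site binding model for Kd.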

Ub^R74A [3] = molecular target: T2, Ub^R74A (Homo sapiens, UniProt P0CG48, R74A); experiment: NMR titration of 15N-labeled Ub^R74A; format: binding
Outline: (§2)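 Unlabeled ubistatin was added in increasing amounts to 15N-labeled Ub variant in 20 mM phosphate (pH 6.8), 0.02% NaN3, 5% D2O at 23°. Binding was followed in 1H-15N HSQC or SOFAST-HMQC spectra. Signal shifts were quantified as CSPs and fitted against bound fraction to give Kd.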

Ub^R74A [4] = molecular target: T2, Ub^R74A; experiment: 15N T1 relaxation of Ub^R74A with ubistatin; format: binding; conditions: mean (SD)
Outline: (§3)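 Human Ub and its point mutants were expressed from pET3a and made by PCR mutagenesis. Samples were in 20 mM phosphate buffer (pH 6.8) with 0.02% (w/v) NaN3 and 5% D2O. 15N T1 was measured at 23° on 600 and 800 MHz spectrometers with cryoprobes, using standard pulse sequences.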

yeast 26S proteasome = experiment: Gel-based assay of DUB activity of 26S proteasome; format: biochemical
Ub^R42E,R72E [5] = molecular target: T3, Ub^R42E,R72E (Homo sapiens, UniProt P0CG48, R42E/R72E); experiment: NMR titration of 15N-labeled Ub^R42E,R72E; format: binding
Outline: (§4)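 Ub point mutants were made by PCR mutagenesis of human wild-type Ub in pET3a, with DpnI digestion and sequence verification. Increasing amounts of unlabeled ubistatin were titrated into 15N-labeled protein in 20 mM phosphate pH 6.8, 0.02% NaN3, 5% D2O, at 23°. Signal shifts and attenuations were tracked in 1H-15N HSQC or SOFAST-HMQC spectra, and spectral perturbations were quantified at each titration step.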

Ub^R74E [6] = molecular target: T4, Ub^R74E (Homo sapiens, UniProt P0CG48, R74E); experiment: 15N T1 relaxation of Ub^R74E with ubistatin; format: binding; conditions: mean (SD)
Outline: as §3

Ub^72 [7] = molecular target: T5, Ub^72 (Homo sapiens, UniProt P0CG48); experiment: NMR titration of 15N-labeled Ub^72; format: binding
Outline: as §2

K48-Ub2 [8] = molecular target: T6, K48-Ub2 (Homo sapiens, UniProt P0CG48); experiment: NMR competition assay against ubiquilin-1 UBA domain for K48-Ub2; format: binding
CFTR ubiquitination = experiment: In vitro CFTR ubiquitination assay; format: biochemical, yeast
HeLa and RCC4 cells = experiment: ubiB internalization in live cells by fluorescence microscopy; format: cell-based, human; conditions: 10 μM ubiB, 6 hrs
Outline: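 HeLa and RCC4 cells were grown in DMEM/10% FBS on glass-bottom dishes, exposed to 10 μM ubiB for 6 hrs, and washed three times in PBS. Plasma membrane was stained with Texas Red wheat germ agglutinin (1:500, 15 min). Live cells were imaged by confocal Z-stacks (63× oil), with 405 nm excitation for ubiB and 555 nm for the membrane probe.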

K48-Ub2 [9] = molecular target: T6, K48-Ub2; experiment: SANS of K48-Ub2 with ubiB; format: binding; conditions: equimolar ubiB
K48-Ub2 [10] = molecular target: T6, K48-Ub2; experiment: ubiB fluorescence anisotropy titration with K48-Ub2; format: binding; conditions: read-out: Kd, K48-Ub2 (fluorescence anisotropy)
Outline: as §1

HeLa cells = experiment: Perturbation of the Ub landscape in cells; format: cell-based, human
AMSH = experiment: Gel-based assay of K63-Ub2 disassembly by AMSH; format: biochemical; conditions: stoichiometric ubiB
Ub^R74E [11] = molecular target: T4, Ub^R74E; experiment: NMR titration of 15N-labeled Ub^R74E; format: binding
Outline: as §2

K11-Ub2 = K11-Ub2 (Homo sapiens, UniProt P0CG48); experiment: ubiB fluorescence anisotropy titration with K11-Ub2; format: binding; conditions: read-out: Kd, K11-Ub2 (fluorescence anisotropy)
Outline: as §1

Ub^R42E = Ub^R42E (Homo sapiens, UniProt P0CG48, R42E); experiment: NMR titration of 15N-labeled Ub^R42E; format: binding; conditions: read-out: Dissociation constant, Ub^R42E (NMR titration); Table 2
Outline: as §4

Ub^R42E,R72E [12] = molecular target: T3, Ub^R42E,R72E; experiment: 15N T1 relaxation of Ub^R42E,R72E with ubistatin; format: binding; conditions: mean (SD)
Outline: as §3

Ub [13] = molecular target: T1, Ub; experiment: SANS of Ub with ubiB; format: binding; conditions: equimolar ubiB
Cezanne (OTUD7B) = experiment: Gel-based assay of K11-Ub2 disassembly by Cezanne; format: biochemical; conditions: stoichiometric ubiB
Ub [14] = molecular target: T1, Ub; experiment: 15N T1 relaxation of Ub with ubistatin; format: binding; conditions: mean (SD) over residues in structured regions
Outline: (§5)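 15N T1 longitudinal relaxation measured with standard pulse sequences at 23°, 600 and 800 MHz with cryoprobes. 15N-labeled human Ub or K48-linked Ub2 was free or mixed with ubistatin in 20 mM phosphate buffer pH 6.8 with 0.02% (w/v) NaN3 and 5% D2O. Values are means with standard deviations averaged over residues in structured regions.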

[15] = tested on: Rpn11 in purified proteasome; experiment: Proteasome/Rpn11 inhibition assay; format: biochemical, human
Outline: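 Human erythrocyte proteasome was used with Ub4pep substrate: His6, four head-to-tail Ub repeats and a 30-mer peptide whose cysteine carried Oregon Green 488. Compounds were screened at 10 μM. IC50 came from 0–100 μM series in quadruplicate.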

Ub^72 [16] = molecular target: T5, Ub^72; experiment: 15N T1 relaxation of Ub^72 with ubistatin; format: binding; conditions: mean (SD)
Outline: as §3

K63-Ub2 = experiment: ubiB fluorescence anisotropy titration with K63-Ub2; format: binding, human; conditions: read-out: Kd, K63-Ub2 (fluorescence anisotropy)
Outline: as §1

K48-Ub2 [17] = molecular target: T6, K48-Ub2; experiment: 15N T1 relaxation of K48-Ub2 with ubistatin; format: binding; conditions: mean (SD)
Outline: as §5

Ubp6 = experiment: Gel-based assay of K48-Ub2 disassembly by Ubp6; format: biochemical, yeast
Ub [18] = molecular target: T1, Ub; experiment: NMR competition assay against ubiquilin-1 UBA domain for Ub; format: binding; conditions: up to 3-fold molar excess
OTUB1 = experiment: Gel-based assay of K48-Ub2 disassembly by OTUB1; format: biochemical; conditions: stoichiometric ubiB

O=S(=O)(O)c1cccc2cccc(Nc3ccccc3)c12 [ANS, 8-anilinonaphthalene-1-sulfonic acid, reference compound]
CSPs in Ub upon titration (Ub [1]): < 0.1 ppm

O=S(=O)(O)c1ccc2c(ccc3nn(-c4ccc(/C=C/c5ccc(-n6nc7ccc8cc(S(=O)(=O)O)ccc8c7n6)cc5S(=O)(=O)O)c(S(=O)(=O)O)c4)nc32)c1 [ubiB, Ubistatin B]
Kd (Ub [2]): 14 ± 1.6 µM
weakening of ubiB binding, Ub^R74A vs Ub (Ub^R74A [3]): 3.5 fold
Kd (Ub^R74A [3]; read-out: Dissociation constant, Ub^R74A (NMR titration), Table 2): 40.3 µM
15N T1 of Ub^R74A in the presence of ubistatin (Ub^R74A [4]): 544 (26) ms
disassembly of K11-Ub6+ by 26S proteasome (yeast 26S proteasome; 20 hr time course): only trace amounts of cleavage intermediates appeared
processing of Ubch5b-Ubn by 26S proteasome (yeast 26S proteasome; K11, K48, K63 linkage-specific antibodies): preserved all three linkage types
binding to Ub^R42E,R72E (Ub^R42E,R72E [5]): only negligible CSPs
Kd (Ub^R42E,R72E [5]; read-out: Dissociation constant, Ub^R42E,R72E (NMR titration), Table 2): > 1000 µM
15N T1 of Ub^R74E in the presence of ubistatin (Ub^R74E [6]): 556 (28) ms
decrease in binding affinity, Ub^72 vs Ub (Ub^72 [7]): 6 fold
Kd (Ub^72 [7]; read-out: Dissociation constant, Ub^72 (NMR titration), Table 2): 73.1 µM
competition with UBA for binding to K48-Ub2 (K48-Ub2 [8]): outcompeted UBA for binding to K48-Ub2
concentration required for complete inhibition of ubiquitination (CFTR ubiquitination): ≥ 100 µM
CFTR protein modified (ubiquitinated), DMSO control = 100% (CFTR ubiquitination; 100 μM compound, 26°C, 60 min): 18±2%
inhibition of ubiquitination (CFTR ubiquitination; at 1 μM ubiB): 5-10%
IC50 (CFTR ubiquitination; read-out: IC50, CFTR ubiquitination, titration of ubiB): ~10 µM and 10 µM
toxicity judged by cell morphology (HeLa and RCC4 cells): not toxic
cell internalization (HeLa and RCC4 cells; no chemical permeabilization): distinct ubiB fluorescence at and within the boundaries of the fluorescently labeled plasma membrane
Radius of gyration (Rg) of K48-Ub2 + ubiB (K48-Ub2 [9]): 20.1 (0.1) Å
Kd (Ub [1]; read-out: Dissociation constant, Ub (NMR titration), Table 2): 11.3 µM
direct binding to 15N Ub by CSPs (Ub [1]; starting Ub 1 mM): produced CSPs in and around Ub's hydrophobic patch
Kd (K48-Ub2 [10]): 0.264 ± 0.023 µM
Ub conjugates below 70 kDa (HeLa cells; 2 μM ubiB, 8 hrs): greatly diminished
Ub conjugates, RIPA lysis, Western blot (HeLa cells; 6 hrs ubiB treatment): increases the amount of Ub conjugates
disassembly of K63-Ub2 by AMSH (AMSH): prevented
weakening of ubiB binding, Ub^R74E vs Ub (Ub^R74E [11]): 6 fold
Kd (Ub^R74E [11]; read-out: Dissociation constant, Ub^R74E (NMR titration), Table 2): 67.6 µM
Kd (K11-Ub2): 1.83 ± 0.05 µM
Kd (Ub^R42E): 396 µM
15N T1 of Ub^R42E,R72E in the presence of ubistatin (Ub^R42E,R72E [12]): 493 (27) ms
Radius of gyration (Rg) of Ub + ubiB (Ub [13]): 17.4 (0.1) Å
disassembly of K11-Ub2 by Cezanne (OTUD7B) (Cezanne (OTUD7B)): prevented
15N T1 of Ub in the presence of ubistatin (Ub [14]): 660 ± 25 ms
inhibition of deubiquitination ([15]; at 1 μM ubiB): ~50%
IC50 ([15]; read-out: IC50, DUB activity of Rpn11 in purified proteasome, deubiquitination): 1.1 µM and 1 µM
15N T1 of Ub^72 in the presence of ubistatin (Ub^72 [16]): 482 (28) ms
Kd (K63-Ub2): 4.88 ± 0.22 µM
15N T1 of K48-Ub2 in the presence of ubistatin (K48-Ub2 [17]): 942 (66) ms
effect on disassembly of K48-Ub2 by Ubp6 (Ubp6): concentration-dependent effect
competition with UBA for binding to Ub (Ub [18]): outcompetes UBA for binding to Ub
disassembly of K48-Ub2 by OTUB1 (OTUB1): prevented
